Measured values pooled from the literature.
Protocols differ between the studies behind these lines.
Target: MAP/microtubule affinity-regulating kinase 3 (MARK3, Homo sapiens, UniProt P27448)

CN(C)CC#Cc1ccc(OCCCc2sc(N3CCc4cccc(C(=O)Nc5nc6ccccc6s5)c4C3)nc2C(=O)O)c(F)c1
remaining binding (cell-free assay, competition with immobilised ligand; 1 µM): 38%

COc1cc(Nc2cnc(C#N)c(O[C@H](C)CN(C)C)n2)ncc1-c1cnn(C)c1
remaining activity (enzyme activity, inhibitor, radiometric; 10 µM): 69%

C[C@H](NC(=O)c1cnc2n1[C@](C)(Cc1ccc(C#N)cc1)C(=O)N2c1cc(Cl)c(F)c(Cl)c1)C(=O)NC1(c2ccccn2)CC1
remaining binding (cell-free assay, competition with immobilised ligand; 1 µM): 92%

FC(F)(F)Oc1cccc(-c2cnc3ccc(-c4ccncc4)nn23)c1
activity vs control (enzyme activity, inhibitor, radiometric; 5 µM): 95%

O=C(NCCCNc1nc(Nc2cccc(CN3CCOCC3)c2)ncc1C1CC1)C1CCC1
remaining activity (enzyme activity, inhibitor, radiometric; 1 µM): -1%

CN1CC(Oc2cnc(C#N)cc2-c2ccn3nc(NC(=O)C4CC4)cc3c2)C1
inhibition (enzyme activity, inhibitor; 1 µM): 17%

C[C@@H]1CN(c2cc(-c3n[nH]c4ccc(OC5(C)CC5)cc34)ncn2)C[C@H](C)O1
remaining binding (cell-free assay, competition with immobilised ligand; 0.1 µM): 73%

COc1cc2ncnc(Nc3ccc(Oc4ccccc4)cc3C)c2cc1OC
inhibition (enzyme activity, inhibitor; 1 µM): 8%

O=C(CSc1nc2nccnc2c(=O)n1CCc1ccccc1)Nc1nccs1
inhibition (enzyme activity, inhibitor; 10 µM): 7%

Cc1nn(CC(F)(F)F)cc1Nc1nccc(NCCc2cnc[nH]2)n1
remaining activity (enzyme activity, inhibitor, radiometric; 1 µM): 126%

CCCS(=O)(=O)Nc1ccc(F)c(C(=O)c2c[nH]c3ncc(-c4ccc(Cl)cc4)cc23)c1F
inhibition (enzyme activity, inhibitor; 1 µM): < 10%

Cc1nn(CC(F)(F)F)cc1Nc1ncc(C2CC2)c(NCCc2c[nH]cn2)n1
remaining activity (enzyme activity, inhibitor, radiometric; 1 µM): 96%

CCN(CC)CCNC(=O)c1c(C)[nH]c(/C=C2\C(=O)Nc3ccc(F)cc32)c1C
remaining signal (cell-free assay; 0.5 µM): 30.4%

O=C(NCCCNc1nc(Nc2cccc(NC(=O)N3CCCC3)c2)ncc1C1CC1)C1CCC1
remaining activity (enzyme activity, inhibitor, radiometric; 1 µM): 0%

Nc1nc(Nc2ccccc2)sc1C(=O)c1c(F)cccc1F
remaining activity (enzyme activity, inhibitor; 10 µM): 25%

CSc1cccnc1N1CCN(Cc2nc3ccccc3[nH]2)CC1
remaining binding (cell-free assay, competition with immobilised ligand; 1 µM): 98%

CN1CCc2cc(Nc3ncc(C4CC4)c(NCCCNC(=O)C4CCC4)n3)ccc2C1
remaining activity (enzyme activity, inhibitor, radiometric; 1 µM): -4%

COc1cccc2c(NCc3ccccc3)nc(-n3c(N)nc4ccccc43)nc12
inhibition (target engagement in cells, inhibitor, chemoproteomics; 20 mM): -1%

N#CCCc1ccc2c(c1)-c1[nH]c3ccc([N+](=O)[O-])cc3c1CC(=O)N2
remaining signal (cell-free assay; 0.5 µM): 67.3%

Cc1nn(CC(F)(F)F)cc1Nc1ncc(C2CC2)c(NCc2ccc(S(N)(=O)=O)cc2)n1
remaining activity (enzyme activity, inhibitor, radiometric; 1 µM): 111%

COc1ccc(COc2ccc(Cc3cnc(N)nc3N)cc2OC)cc1
remaining signal (cell-free assay; 0.5 µM): 103%

c1ccc(CNc2nc(N3CCOc4ccccc43)nc3c2CCCC3)cc1
inhibition (target engagement in cells, inhibitor, chemoproteomics; 20 mM): 3%

CC(=O)N1CCC(c2ccc(C(=O)NC(=N)N)cc2C(F)(F)F)CC1
remaining binding (cell-free assay, competition with immobilised ligand; 1 µM): 88%

Cc1nn(CC(F)(F)F)cc1Nc1ncc(Br)c(NCCc2cnc[nH]2)n1
remaining activity (enzyme activity, inhibitor, radiometric; 1 µM): 68%

CN(C)c1ncnc(-c2ccc3nc(Nc4cc(CN5CCN(C(=O)CC(F)(F)F)CC5)ccn4)[nH]c3c2)c1Cl
remaining binding (cell-free assay, competition with immobilised ligand; 1 µM): 100%

CN(c1ncccc1CNc1nc(Nc2ccc3c(c2)CC(=O)N3)ncc1C(F)(F)F)S(C)(=O)=O
inhibition (enzyme activity, inhibitor; 1 µM): 83.5%

Cc1cc(NC(=O)c2cccc(S(F)(F)(F)(F)F)c2)cc(-n2ccn3nc(-c4cccnc4)cc23)c1
remaining binding (cell-free assay, competition with immobilised ligand; 1 µM): 100%

COc1cc(/C=C/C(=O)CC(=O)/C=C/c2ccc(O)c(OC)c2)ccc1O
activity vs control (enzyme activity, inhibitor; 1 µM): 90%

Cc1nn(CC(F)(F)F)cc1Nc1ncc(C2CC2)c(NCCCNC(=O)C2CCC2)n1
remaining activity (enzyme activity, inhibitor, radiometric; 1 µM): 96%

CCOC(=O)c1cc2cc(-c3cc(C(=O)NCc4ccc(C(=O)O)cc4)nn3C)ccc2[nH]1
remaining binding (cell-free assay, competition with immobilised ligand; 0.1 µM): 93%
